# Data: ChEMBL document CHEMBL4616631, “Design, synthesis and evaluation of phthalide alkyl tertiary amine derivatives as promising acetylcholinesterase inhibitors with high potency and selectivity against Alzheimer's disease” (Bioorg Med Chem, 2020)
# Assays:
# [1] = molecular target: T1, Amine oxidase [flavin-containing] A (Homo sapiens, UniProt P21397); experiment: Inhibition of recombinant human MAO-A expressed in baculovirus infected BTI insect cells at 10 uM using kynuramine as substrate measured after 30 mins by fluorescence based assay relative to control; conditions: 0.5 h
# T1 sequence (P21397 whole entry): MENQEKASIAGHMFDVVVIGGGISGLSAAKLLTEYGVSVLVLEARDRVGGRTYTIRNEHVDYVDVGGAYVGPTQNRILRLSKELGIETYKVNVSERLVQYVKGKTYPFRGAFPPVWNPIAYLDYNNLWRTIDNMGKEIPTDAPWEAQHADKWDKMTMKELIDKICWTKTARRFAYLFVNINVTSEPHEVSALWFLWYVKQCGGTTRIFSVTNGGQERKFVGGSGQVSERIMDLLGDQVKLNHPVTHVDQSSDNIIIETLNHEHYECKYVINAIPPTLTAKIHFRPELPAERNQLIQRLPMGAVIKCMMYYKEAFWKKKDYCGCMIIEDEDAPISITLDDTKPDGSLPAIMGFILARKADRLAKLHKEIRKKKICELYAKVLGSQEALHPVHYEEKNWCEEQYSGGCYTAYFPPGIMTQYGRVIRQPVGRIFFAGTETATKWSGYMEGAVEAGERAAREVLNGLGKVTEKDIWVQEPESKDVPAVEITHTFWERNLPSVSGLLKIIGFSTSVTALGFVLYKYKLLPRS
# Method in brief: (§1)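 Recombinant human MAO-A or MAO-B (7.5 µg/mL) in 100 mM potassium phosphate, pH 7.4, with 20.2 mM KCl and DMSO below 4%. Kynuramine was 45 µM for MAO-A and 30 µM for MAO-B. Incubation 30 min at 37 °C, stopped with NaOH and water, then centrifuged. Supernatant fluorescence ex 310/em 400 nm. Triplicate.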
# [2] = molecular target: Amyloid-beta precursor protein (Homo sapiens) (UniProt P05067); experiment: Inhibition of HFIP-pretreated self-induced amyloid beta (1 to 42) (unknown origin) aggregation at 25 uM measured after 24 hrs by ThT fluorescence assay relative to control
# Sequence of Amyloid-beta precursor protein (Homo sapiens) (P05067 whole entry): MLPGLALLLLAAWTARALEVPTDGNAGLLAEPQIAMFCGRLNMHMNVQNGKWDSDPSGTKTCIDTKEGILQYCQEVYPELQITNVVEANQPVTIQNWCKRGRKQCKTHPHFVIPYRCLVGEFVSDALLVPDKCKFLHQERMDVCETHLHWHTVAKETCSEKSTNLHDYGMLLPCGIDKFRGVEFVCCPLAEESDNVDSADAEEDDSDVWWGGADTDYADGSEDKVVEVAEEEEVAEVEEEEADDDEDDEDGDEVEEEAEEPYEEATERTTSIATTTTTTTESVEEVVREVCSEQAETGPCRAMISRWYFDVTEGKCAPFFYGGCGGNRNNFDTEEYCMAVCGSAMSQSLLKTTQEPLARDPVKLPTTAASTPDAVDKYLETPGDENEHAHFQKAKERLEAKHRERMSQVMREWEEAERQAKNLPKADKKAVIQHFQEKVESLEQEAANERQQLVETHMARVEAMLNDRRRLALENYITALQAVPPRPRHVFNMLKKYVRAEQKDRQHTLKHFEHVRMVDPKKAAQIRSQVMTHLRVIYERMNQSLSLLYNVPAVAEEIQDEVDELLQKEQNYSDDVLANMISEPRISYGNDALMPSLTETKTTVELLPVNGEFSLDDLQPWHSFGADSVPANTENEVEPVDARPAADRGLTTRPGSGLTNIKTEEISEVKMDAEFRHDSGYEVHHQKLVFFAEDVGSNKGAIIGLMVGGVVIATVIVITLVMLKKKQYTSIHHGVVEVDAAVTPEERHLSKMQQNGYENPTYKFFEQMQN
# Method in brief: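 Aβ1-42 was pretreated in HFIP for 24 h at room temperature, dried, and dissolved in DMSO to a 200 µM stock. Aβ (25 µM) was incubated with compound (25 µM) at 37 °C for 24 h. ThT was added at 5 µM in glycine-NaOH, pH 8.5. Fluorescence ex 446/em 490 nm, background-subtracted; inhibition = (1−IFi/IFc)×100. Triplicate.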
# [3] = molecular target: T2, Amine oxidase [flavin-containing] B (Homo sapiens, UniProt P27338); experiment: Inhibition of recombinant human MAO-B expressed in baculovirus infected BTI insect cells at 10 uM using kynuramine as substrate measured after 30 mins by fluorescence based assay relative to control; conditions: 0.5 h; method in brief: as §1
# T2 sequence (P27338 whole entry): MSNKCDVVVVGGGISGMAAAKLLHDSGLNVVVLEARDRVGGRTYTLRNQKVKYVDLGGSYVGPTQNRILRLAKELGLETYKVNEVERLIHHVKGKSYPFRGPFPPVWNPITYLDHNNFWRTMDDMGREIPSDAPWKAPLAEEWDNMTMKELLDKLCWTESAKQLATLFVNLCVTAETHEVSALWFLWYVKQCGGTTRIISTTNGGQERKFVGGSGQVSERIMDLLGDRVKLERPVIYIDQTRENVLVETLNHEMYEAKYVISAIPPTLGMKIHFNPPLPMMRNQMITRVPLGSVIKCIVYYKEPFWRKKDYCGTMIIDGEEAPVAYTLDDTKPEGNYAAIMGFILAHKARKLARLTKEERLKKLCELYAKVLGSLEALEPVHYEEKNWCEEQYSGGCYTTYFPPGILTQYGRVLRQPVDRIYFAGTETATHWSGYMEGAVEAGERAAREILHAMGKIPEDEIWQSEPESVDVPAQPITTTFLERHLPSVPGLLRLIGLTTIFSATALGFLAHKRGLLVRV
# Acetylcholinesterase = Acetylcholinesterase (Electrophorus electricus, UniProt O42275); experiment: Inhibition of Electrophorus electricus AChE using […] as substrate incubated for 15 mins by Ellman's method
# Sequence of Acetylcholinesterase (O42275 whole entry): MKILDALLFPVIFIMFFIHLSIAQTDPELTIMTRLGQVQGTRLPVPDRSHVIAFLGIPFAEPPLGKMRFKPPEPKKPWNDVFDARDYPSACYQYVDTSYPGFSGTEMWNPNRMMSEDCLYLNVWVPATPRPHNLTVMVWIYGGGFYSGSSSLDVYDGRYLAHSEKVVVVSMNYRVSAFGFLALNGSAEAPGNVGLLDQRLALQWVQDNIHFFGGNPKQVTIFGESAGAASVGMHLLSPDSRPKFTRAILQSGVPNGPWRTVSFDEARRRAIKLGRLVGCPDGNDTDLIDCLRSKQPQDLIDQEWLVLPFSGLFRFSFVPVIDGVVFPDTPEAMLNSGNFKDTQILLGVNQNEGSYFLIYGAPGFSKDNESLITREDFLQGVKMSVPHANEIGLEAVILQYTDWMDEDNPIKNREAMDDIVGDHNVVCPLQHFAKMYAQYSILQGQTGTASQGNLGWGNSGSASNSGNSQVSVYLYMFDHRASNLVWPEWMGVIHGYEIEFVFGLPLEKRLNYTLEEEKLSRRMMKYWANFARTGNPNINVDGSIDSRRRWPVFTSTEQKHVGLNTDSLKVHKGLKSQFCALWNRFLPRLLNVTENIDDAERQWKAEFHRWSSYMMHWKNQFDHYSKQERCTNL
# [4] = molecular target: Butyrylcholinesterase (BuChE) (Rattus norvegicus, UniProt Q9JKC1); experiment: Inhibition of BuChE in rat serum at 50 uM using S-butylthiocholine iodide as substrate by Ellman's method relative to control; format: cell-free; conditions: probe S-butylthiocholine iodide
# Sequence of Butyrylcholinesterase (BuChE) (Q9JKC1 whole entry): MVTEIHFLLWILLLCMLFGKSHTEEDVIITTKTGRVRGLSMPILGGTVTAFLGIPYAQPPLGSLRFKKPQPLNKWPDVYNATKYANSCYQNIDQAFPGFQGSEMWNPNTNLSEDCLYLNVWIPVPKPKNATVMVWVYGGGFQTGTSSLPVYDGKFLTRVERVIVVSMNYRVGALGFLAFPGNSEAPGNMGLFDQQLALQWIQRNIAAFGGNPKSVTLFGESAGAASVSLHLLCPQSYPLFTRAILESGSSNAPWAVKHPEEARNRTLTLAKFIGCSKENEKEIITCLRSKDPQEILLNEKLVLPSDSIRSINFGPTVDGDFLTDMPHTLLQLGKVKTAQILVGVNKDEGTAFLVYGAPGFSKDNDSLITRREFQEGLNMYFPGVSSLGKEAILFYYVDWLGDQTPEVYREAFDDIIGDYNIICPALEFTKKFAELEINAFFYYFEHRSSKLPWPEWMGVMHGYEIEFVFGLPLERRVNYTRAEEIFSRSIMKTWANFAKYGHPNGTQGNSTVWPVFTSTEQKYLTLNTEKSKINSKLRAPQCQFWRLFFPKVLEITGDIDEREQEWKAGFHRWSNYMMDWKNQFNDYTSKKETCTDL
# Method in brief: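 Rat serum (25%) as BuChE source, S-butylthiocholine iodide 1 mM, DTNB 0.2%, in 0.1 mM phosphate buffer pH 7.4, 37 °C 15 min (modified Ellman); absorbance change at 405 nm. Three independent experiments, each in triplicate.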
# [5] = Antioxidant activity assessed as trolox equivalent of AAPH-induced radical scavenging activity at 5 uM preincubated for 15 mins followed by AAPH addition measured every min for 90 mins by ORAC-FL assay; format: functional
# Method in brief: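 ORAC-FL in 75 mM phosphate buffer, pH 7.4. Sample at 5 µM was preincubated with fluorescein (150 nM final) for 15 min at 37 °C, then AAPH was added (12 mM final). Fluorescence (ex 485/em 535 nm) was read every minute for 90 min. […] Triplicate, at least three independent assays.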
# [6] = Permeability of the compound at 100 ug/ml measured after 18 hrs by PAMPA assay; format: ADME; conditions: read-out: permeability
# Method in brief: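 PAMPA-BBB. Filter coated with porcine brain lipid in dodecane. Compound (DMSO stock 5 mg/mL) was diluted to 100 µg/mL in PBS/EtOH (70:30) in the donor well, with PBS/EtOH in the acceptor. Left 18 h at 25 °C. Acceptor concentration read at ten wavelengths in four wells. Three independent runs, validated with 11 reference drugs.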
SMILES,inhibition at 10 µM [1] [%],inhibition [2] [%],inhibition at 10 µM [3] [%],IC50 (Acetylcholinesterase) [nM],inhibition at 50 µM [4] [%],Activity [5] [µMequiv/µM],"Papp at 18 h, 100 ug/ml [6] [×10⁻⁶ cm/s]"
CCN(CCCCC1OC(=O)c2cc(OC)c(OC)cc21)Cc1ccccc1N(C)C (centres undefined),17.8,15.3,15,260,44.8,0.43,–
COc1cc2c(cc1OC)/C(=C\CCCCCN(C)Cc1ccccc1)OC2=O,22.3,12.4,5.66,4.84,17.6,0.43,10.3
COc1ccccc1CN(C)CCC/C=C1\OC(=O)c2cc(OC)c(OC)cc21,2.9,15.1,10.3,1640,16.8,0.44,–
CCN(CCCCCCC1OC(=O)c2cc(OC)c(OC)cc21)Cc1ccccc1N(C)C (centres undefined),14.3,7.66,13.4,1240,40.5,0.6,–
CCN(CCC/C=C1\OC(=O)c2cc(OC)c(OC)cc21)Cc1ccc(N(C)C)cc1,12.9,22,8.86,23400,13.6,2.75,–
CCN(CCC/C=C1/OC(=O)c2cc(OC)c(OC)cc21)Cc1ccc(N(C)C)cc1,12.7,21.7,17,13800,14.1,2.89,–
CCN(CCC/C=C1/OC(=O)c2cc(OC)c(OC)cc21)Cc1ccccc1,12.6,30.3,15.8,1400,11,0.52,–
CCN(CCCCC/C=C1/OC(=O)c2cc(OC)c(OC)cc21)Cc1ccccc1N(C)C,28,13,7.3,890,35.2,1.2,–
COc1cc2c(cc1OC)/C(=C\CCCN1CCCCC1)OC2=O,1.52,11.3,38.8,440,26.9,0.32,–
COc1cc2c(cc1OC)C(CCCCN(C)Cc1ccccc1)OC2=O (centres undefined),8,8.9,6.4,350,11.5,0.29,–
CCN(CCC/C=C1/OC(=O)c2cc(OC)c(OC)cc21)Cc1ccccc1OC,27.1,19,4.8,800,19.1,0.53,–
COc1cc2c(cc1OC)/C(=C/CCCN1CCCCC1)OC2=O,1.95,4.9,32.3,4560,21.9,0.28,–
CCN(CCC/C=C1\OC(=O)c2cc(OC)c(OC)cc21)Cc1ccccc1N(C)C,29.1,15.4,9.9,210,40.5,0.78,–
CCN(CCC/C=C1/OC(=O)c2cc(OC)c(OC)cc21)Cc1ccccc1N(C)C,30,8.2,2.1,350,43.1,1.07,–
COc1cc2c(cc1OC)C(CCCCCCN(C)Cc1ccccc1)OC2=O (centres undefined),7.88,13,16.3,160,13.9,0.25,13.6
COc1cc2c(cc1OC)C(CCCCN1CCCCC1)OC2=O (centres undefined),1.92,< 5,34.7,15800,8.14,0.22,–
CCN(CCCCC1OC(=O)c2cc(OC)c(OC)cc21)Cc1ccccc1 (centres undefined),7.1,15.6,5.51,580,23.1,0.23,–
CCN(CCCCC1OC(=O)c2cc(OC)c(OC)cc21)Cc1ccccc1OC (centres undefined),27.8,13.8,10.4,370,29.8,0.74,–
CCN(CCC/C=C1\OC(=O)c2cc(OC)c(OC)cc21)Cc1ccccc1OC,26.7,23.8,12,1540,18.7,0.94,–
COc1ccccc1CN(C)CCCCC1OC(=O)c2cc(OC)c(OC)cc21 (centres undefined),0.25,14.4,5.7,490,21.7,0.27,–
CCN(CC)CCC/C=C1/OC(=O)c2cc(OC)c(OC)cc21,5.77,15.1,19.7,6260,4.19,0.22,–
COc1cc2c(cc1OC)/C(=C\CCCN(C)Cc1ccccc1)OC2=O,17.9,8.6,1.09,640,27.3,0.49,–
COc1ccccc1CN(C)CCC/C=C1/OC(=O)c2cc(OC)c(OC)cc21,4.9,19.1,9.44,410,21.9,0.38,–
CCN(CCCCC1OC(=O)c2cc(OC)c(OC)cc21)Cc1ccc(N(C)C)cc1 (centres undefined),12.1,< 5,9.47,24900,6.2,2.59,–
COc1cc2c(cc1OC)/C(=C/CCCN(C)Cc1ccccc1)OC2=O,10.9,11.7,11.9,340,12.2,0.32,–
CCN(CC)CCCCC1OC(=O)c2cc(OC)c(OC)cc21 (centres undefined),2.45,15,21.5,14700,5.1,0.31,–
CCN(CCC/C=C1\OC(=O)c2cc(OC)c(OC)cc21)Cc1ccccc1,10.4,17,13.8,360,17.3,0.36,–
